The species named for data set [1] is Cavia porcellus. Kind of data set: Activation of SERCA2a activity in guinea pig heart sarcoplasmic reticulum microsomal fraction assessed as increase in SERCA2a-Ca2+ affinity by measuring Kd of calcium at 10 to 100 nM preincubated for 5 mins followed by addition of 32-P-ATP measured after 15 mins. The format is subcellular. Particulars: filed as activator, dose 10-100 nM, time 20.0 min. In outline:
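Cardiac SR microsomes were prepared from healthy guinea pig hearts and contain SERCA2a plus PLN. Compounds were tested at 10 and 100 nM. ATPase was measured as 32P-ATP release at 37 °C, taking the cyclopiazonic acid (10 μM)-sensitive part, across Ca2+ 100–1500 nM. KdCa and Vmax were derived by curve fitting. N = 4–11; one-way RM ANOVA with Tukey or paired t-test.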

The species named for data set [2] is Cavia porcellus. Kind of data set: Activation of SERCA2a activity in guinea pig heart sarcoplasmic reticulum microsomal fraction assessed as increase in SERCA2a-Ca2+ affinity by measuring Kd of calcium at 100 nM preincubated for 5 mins followed by addition of 32-P-ATP measured after 15 mins relative to control. The format is subcellular. As to conditions: time 20.0 min. In outline:
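Cardiac SR microsomes were prepared from healthy guinea pig hearts and contain SERCA2a plus PLN. Compounds were tested at 10 and 100 nM. KdCa and Vmax were derived by curve fitting. N = 4–11; one-way RM ANOVA with Tukey or paired t-test.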

Data set [3] is filed under the species Cavia porcellus. Kind of data set: Activation of SERCA1 activity in guinea pig skeletal muscle microsome from hind leg assessed as increase in SERCA1-Ca2+ affinity by measuring reversal of PLN (1-12)-induced shift in dissociation of calcium. As to conditions: filed as activator, dose 30-1000 nM, DDE = dose-dependent effect. The format is microsomes.
Data set [4] is filed under the species Cavia porcellus. Nature of the data set: Activation of SERCA1 activity in guinea pig skeletal muscle microsome from hind leg assessed as increase in SERCA1-Ca2+ affinity by measuring Kd of calcium at 30 to 1000 nM preincubated for 5 mins followed by addition of 32-P-ATP measured after 15 mins in presence of PLN (1-12) relative to control. The format is microsomes. As to conditions: dose 30-1000 nM, time 20.0 min.

The nature of data set [5]: Acute toxicity in iv dosed Albino Swiss CD-1 mouse assessed as lethal dose after 24 hrs. As to conditions: in vivo. The format is organism-based. The procedure, abridged: (§1)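 Male Albino Swiss CD-1 mice received compound in saline. Intravenous doses were 100, 200, 250, 275 and 300 mg/kg (1–4 mice per group). Oral doses were 100, 200, 400, 600 and 800 mg/kg (4 per group). Vehicle-only controls were included.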

A short description of data set [6]: Acute toxicity in po dosed Albino Swiss CD-1 mouse assessed as lethal dose after 24 hrs. The format is organism-based. Particulars: in vivo. In outline:
as §1

For the next data set, the target named is Na+/K+ ATPase alpha 1 (Canis lupus familiaris, UniProt P50997). Kind of data set: Inhibition of Beagle dog kidney NA+/K+ ATPase alpha 1 by measuring 32P-ATP hydrolysis at 0.0001 M preincubated for 10 mins followed by addition of 32P-ATP measured after 15 mins. In kind it is toxicity. Particulars: dog kidney Na+/K+ ATPase alpha 1, probe 32P-ATP, time 25 min. The procedure, abridged:
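Na+/K+ ATPase-α1 was purified from dog kidney (specific activity 14 μmol/min/mg protein). Compounds were tested from 10–9 to 10–4 M. Activity is the ouabain (1 mM)-sensitive part of total 32P-ATP release at 37 °C. N = 2.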

In data set [7] the test system is Rattus norvegicus. Kind of data set: Hemodynamic activity in STZ-induced diabetic cardiomyopathy Sprague-Dawley rat model assessed as effect on heart rate at 0.2 mg/kg/min, iv for 15 to 30 mins measured after 10 mins of treatment by tissue doppler imaging method. In kind it is functional, organism-based. As to conditions: time lower […], time upper 40.0 min. The procedure, abridged: (§2)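 Male Sprague Dawley rats (150–175 g) were made diabetic with STZ 50 mg/kg i.v. in citrate buffer; fasting glycaemia >290 mg/dL at 1 week qualified. They were studied 8 weeks after STZ under urethane 1.25 g/kg i.p. Transthoracic echo with pulsed Doppler and TDI was taken before, at 15 and 30 min during i.v. infusion at 0.2 mg/kg/min, and 10 min after stopping. N = 13; one-way RM ANOVA.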

A short description of data set [8]: Inhibition of NA+/K+ ATPase activity in STZ-induced diabetic rat left ventricular myocytes assessed as inhibition of NA+/K+ ATPase current at 20 to 100 uM for 30 min. The format is toxicity, cell-based. As to conditions: ventricular myocyte, 0.5 h, dose 20-100 µM.
The subject of data set [9] is Rattus norvegicus. Kind of data set: Hemodynamic activity in STZ-induced diabetic cardiomyopathy Sprague-Dawley rat model assessed as transmitral doppler flow index by measuring increase in protodiastolic TDI relaxation velocity at 0.2 mg/kg/min, iv for 15 to 30 mins measured after 10 mins of treatment by tissue doppler imaging method. Particulars: time lower […], time upper 40.0 min. The format is functional, organism-based. The procedure, abridged:
as §2

The test system of data set [10] is Rattus norvegicus. Kind of data set: Hemodynamic activity in STZ-induced diabetic cardiomyopathy Sprague-Dawley rat model assessed as transmitral doppler flow index by measuring increasing in E and A waves at 0.2 mg/kg/min, iv for 15 to 30 mins measured after 10 mins of treatment by tissue doppler imaging method. In kind it is functional, organism-based. As to conditions: time lower […], time upper 40.0 min. The procedure, abridged:
as §2

A short description of data set [11]: Acute toxicity in Albino Swiss CD-1 mouse assessed as prostration at 100 to 800 mg/kg, po or 100 to 300 mg/kg, iv after 24 hrs. The format is organism-based. As to conditions: in vivo, dose 100-800 mg/kg. The procedure, abridged:
as §1

Data set [12] relates to Rattus norvegicus. Nature of the data set: Hemodynamic activity in STZ-induced diabetic cardiomyopathy Sprague-Dawley rat model assessed as effect on systolic TDI velocity at 0.2 mg/kg/min, iv for 15 to 30 mins measured after 10 mins of treatment by tissue doppler imaging method. In kind it is functional, organism-based. Particulars: time lower […], time upper 40.0 min. In outline:
as §2

The subject of data set [13] is Rattus norvegicus. Kind of data set: Hemodynamic activity in STZ-induced diabetic cardiomyopathy Sprague-Dawley rat model assessed as increased cardiac output at 0.2 mg/kg/min, iv for 15 to 30 mins measured after 10 mins of treatment by tissue doppler imaging method. As to conditions: time lower […], time upper 40.0 min. In kind it is functional, organism-based. In outline: as §2

Data set [14] deals with Rattus norvegicus. Nature of the data set: Hemodynamic activity in STZ-induced diabetic cardiomyopathy Sprague-Dawley rat model assessed as effect on left ventricular end-systolic diameter at 0.2 mg/kg/min, iv for 15 to 30 mins measured after 10 mins of treatment by tissue doppler imaging method. Particulars: time lower […], time upper 40.0 min. The format is functional, organism-based. The procedure, abridged: as §2

Data set [15] relates to Rattus norvegicus. Kind of data set: Hemodynamic activity in STZ-induced diabetic cardiomyopathy Sprague-Dawley rat model assessed as transmitral doppler flow index by measuring shortening in DT wave at 0.2 mg/kg/min, iv for 15 to 30 mins measured after 10 mins of treatment by tissue doppler imaging method. The format is functional, organism-based. As to conditions: time lower […], time upper 40.0 min. The procedure, abridged: as §2

The nature of data set [16]: Acute toxicity in Albino Swiss CD-1 mouse assessed as gasping at 100 to 800 mg/kg, po or 100 to 300 mg/kg, iv after 24 hrs. In kind it is organism-based. As to conditions: in vivo, dose 100-800 mg/kg. The procedure, abridged: as §1
Data set [17] in a line: Acute toxicity in Albino Swiss CD-1 mouse assessed as convulsions at 100 to 800 mg/kg, po or 100 to 300 mg/kg, iv after 24 hrs. The format is organism-based. As to conditions: in vivo, dose 100-800 mg/kg. The procedure, abridged:
as §1

In data set [18] the test system is Rattus norvegicus. Kind of data set: Hemodynamic activity in STZ-induced diabetic cardiomyopathy Sprague-Dawley rat model assessed as transmitral doppler flow index by measuring increase in telediastolic TDI relaxation velocity at 0.2 mg/kg/min, iv for 15 to 30 mins measured after 10 mins of treatment by tissue doppler imaging method. In kind it is functional, organism-based. As to conditions: time lower […], time upper 40.0 min. In outline: as §2

Data set [19] concerns Rattus norvegicus. Kind of data set: Hemodynamic activity in STZ-induced diabetic cardiomyopathy Sprague-Dawley rat model assessed as effect on systolic index by measuring fractional shortening at 0.2 mg/kg/min, iv for 15 to 30 mins measured after 10 mins of treatment by tissue doppler imaging method. The format is functional, organism-based. Particulars: time lower […], time upper 40.0 min. In outline:
as §2

Calls of active or inactive are those of the source. No cut-off for these calls is given here.

As usually defined, the LD50 is the dose expected to kill half of the subjects tested. Broadly, the inhibition is the relative decrease from the control value, in per cent.

Consider `C[C@]12CC[C@H](CCCC(=O)O)C[C@@H]1[C@H](O)C[C@@H]1[C@@H]2CC[C@]2(C)C(=O)CC[C@@H]12`, for which, in the data set listed under Cavia porcellus [1], the result was Active.

Turning to `C[C@]12CC/C(=C\CCC(=O)O)C[C@@H]1[C@@H](O)C[C@@H]1[C@@H]2CC[C@]2(C)C(=O)CC[C@@H]12`, in the data set listed under Cavia porcellus [1], the outcome was Active. Also, the Activity in the data set listed under Cavia porcellus [2] is -26%.

With `CCOC(=O)C[C@H]1CC[C@@]2(C)[C@H](C1)[C@@H](O)C[C@@H]1[C@@H]2CC[C@]2(C)C(=O)CC[C@@H]12`, in the data set listed under Cavia porcellus [1], the outcome was Active.

Turning to `C[C@]12CC[C@H](CC(=O)O)C[C@@H]1[C@@H](O)C[C@@H]1[C@@H]2CC[C@]2(C)C(=O)CC[C@@H]12`, in the data set listed under Cavia porcellus [1], the outcome was Active. In addition, the Activity in the data set listed under Cavia porcellus [2] was -26%; in the data set listed under Cavia porcellus [3], “Dde”; in the data set listed under Cavia porcellus [4], 23%.

With `C[C@]12CC/C(=N\OCC(=O)O)C[C@@H]1[C@H](O)C[C@@H]1[C@@H]2CC[C@]2(C)C(=O)CC[C@@H]12`, the LD50 at 24 h in data set [5] is above 250 mg/kg.

Consider `C[C@]12CCC(=NOCCN)C[C@@H]1C(=O)C[C@@H]1[C@@H]2CC[C@]2(C)C(=O)CC[C@@H]12` (mixture of isomers), for which the LD50 at 24 h in [6] is 200 mg/kg.

On to `C[C@]12CC[C@H](CC(=O)O)C[C@@H]1[C@H](O)C[C@@H]1[C@@H]2CC[C@]2(C)C(=O)CC[C@@H]12`, for which, at Na+/K+ ATPase alpha 1, the inhibition at […], 100 µM was -55%.

As for `CCOC(=O)CCCCC[C@H]1CC[C@@]2(C)[C@H](C1)[C@@H](O)C[C@@H]1[C@@H]2CC[C@]2(C)C(=O)CC[C@@H]12`, the result in the data set listed under Cavia porcellus [1] was Active. Also, the Activity in the data set listed under Cavia porcellus [2] was -26%.

Consider `C[C@]12CC[C@H](CCCC(=O)O)C[C@@H]1[C@@H](O)C[C@@H]1[C@@H]2CC[C@]2(C)C(=O)CC[C@@H]12`, for which the outcome with Rattus norvegicus [7], in the data set filed under Cavia porcellus [1], in the data set on Rattus norvegicus [9], in the data set on Rattus norvegicus [10], in the data set with Rattus norvegicus [12] and with Rattus norvegicus [13] was Active. Besides, the outcome in the data set on Rattus norvegicus [14], with Rattus norvegicus [15], in the data set with Rattus norvegicus [18] and in the data set with Rattus norvegicus [19] was Active. Besides, the “inhibition (INH)” value in data set [8] is on record as “Active”. Also, the Activity entry in [11] was “Non-Toxic”; in the data set listed under Cavia porcellus [3] it was “Dde”; in [16], “Non-Toxic”; in data set [17], “Non-Toxic”; in the data set filed under Cavia porcellus [4], 23%.

With `CCOC(=O)CCC[C@H]1CC[C@@]2(C)[C@H](C1)[C@@H](O)C[C@@H]1[C@@H]2CC[C@]2(C)C(=O)CC[C@@H]12`, the outcome in the data set filed under Cavia porcellus [1] was Active. For the same compound, in the data set filed under Cavia porcellus [2], the Activity was -26%.

As to `C[C@]12CC/C(=C\CCC(=O)O)C[C@@H]1[C@H](O)C[C@@H]1[C@@H]2CC[C@]2(C)C(=O)CC[C@@H]12`, the inhibition at […], 100 µM against Na+/K+ ATPase alpha 1 is -62%.

As for `C[C@]12CC[C@H](CCCCCC(=O)O)C[C@@H]1[C@@H](O)C[C@@H]1[C@@H]2CC[C@]2(C)C(=O)CC[C@@H]12`, the result in the data set filed under Cavia porcellus [1] was Active. Further, in the data set filed under Cavia porcellus [2], the Activity was -26%.

The values above are taken from ChEMBL document CHEMBL5154915 (J Med Chem, 2022).
